Assay results from the RNAGym collection of RNA variant scans (doi:10.1126/science.aae0568).
Variants at the floor of the assay were thinned out.

B1: tRNA (parent)
chain: GUUCCGUUGGCGUAAUGGUAACGCGUCUCCCUCCUAAGGAGAAGACUGCGGGUUCGAGUCCCGUACGGAACG

Variants of: B1
Experiment: yeast fitness relative to wild type (ratio to wild type); higher = fitter; tRNA-Arg(CCU), competitive growth, 37 C, YPD
Summary of the method: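 The tRNA-Arg(CCU) gene variants were made by chemical synthesis with a 3% per-site mutation rate at 69 sites and inserted at the native genomic locus of Saccharomyces cerevisiae. After pooling, the strains were competed in YPD at 37°C for 24 hours in six parallel replicates. Gene amplicons from the start population and each end population were read by 100-nucleotide paired-end sequencing, and Darwinian fitness relative to wild type was taken from genotype frequency changes. Genotypes needed ≥ 100 starting reads, and estimates < 0.5 were set to 0.5.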

| Variant | yeast fitness |
| --- | --- |
| U32G C33A | 0.601 |
| U32G C33G | 0.59 |
| U32G C33G A65U | ≤ 0.5 |
| U32G C33U A37G | ≤ 0.5 |
| U32G C34A A40C C60U | ≤ 0.5 |
| U32G C34U G52A | 0.589 |
| U32G C46A | 0.667 |
| U32G C46U | 0.562 |
| U32G C49G C55A | 0.65 |
| U32G C55G | ≤ 0.5 |
| U32G C61A C62A | 0.537 |
| U32G C61U G67U | ≤ 0.5 |
| U32G G38A | 0.586 |
| U32G G39C A57U C62G | ≤ 0.5 |
| U32G G39C G52C | 0.531 |
| U32G G41A C60G A65G | 0.548 |
| U32G G48A | 0.616 |
| U32G G58C A65U | ≤ 0.5 |
| U32G G63A | 0.557 |
| U32G G67A | 0.643 |
| U32G G67U | 0.547 |
| U32G U35A | ≤ 0.5 |
| U32G U35A A65U | ≤ 0.5 |
| U32G U35G A36C | ≤ 0.5 |

| Variant | yeast fitness |
| --- | --- |
| U32G U35G A36C U54C | ≤ 0.5 |
| U32G U47G | ≤ 0.5 |
| C33A A36C | 0.526 |
| C33A A36C G48A C66G | ≤ 0.5 |
| C33A A36C G63C C66G | 0.53 |
| C33A A36U A37G | ≤ 0.5 |
| C33A A36U C66U | ≤ 0.5 |
| C33A A36U G41A G48A | ≤ 0.5 |
| C33A A37C G56A A65G C66U | ≤ 0.5 |
| C33A A37C G63A | ≤ 0.5 |
| C33A A37G G39C C55U | ≤ 0.5 |
| C33A A37U A57C | ≤ 0.5 |
| C33A A37U A57G | 0.545 |
| C33A A40G A42G | 0.564 |
| C33A A40U G51U U64A | ≤ 0.5 |
| C33A A40U U53C C55U C62U | ≤ 0.5 |
| C33A A42G | 0.583 |
| C33A A42G A70U | ≤ 0.5 |
| C33A A42G U54C C62U | 0.637 |
| C33A A43G A45C | ≤ 0.5 |
| C33A A45G C49U A70U | ≤ 0.5 |
| C33A A45U A70C | 0.512 |
| C33A A45U C66A | ≤ 0.5 |
| C33A A57U C66U | 0.555 |

| Variant | yeast fitness |
| --- | --- |
| C33A A69G | 0.655 |
| C33A C34G A57U | ≤ 0.5 |
| C33A C34U | ≤ 0.5 |
| C33A C46A C61G A69G | ≤ 0.5 |
| C33A C46A G58A A70G | ≤ 0.5 |
| C33A C46A G67A | ≤ 0.5 |
| C33A C46U C61G | ≤ 0.5 |
| C33A C49A | 0.597 |
| C33A C49A C60A | 0.714 |
| C33A C49G G67C | 0.548 |
| C33A C49U C55G | ≤ 0.5 |
| C33A C49U C62G | 0.735 |
| C33A C49U C66U | 0.524 |
| C33A C49U G52A | ≤ 0.5 |
| C33A C55G A69C | ≤ 0.5 |
| C33A C55G C66U | ≤ 0.5 |
| C33A C55U | 0.581 |
| C33A C55U C61A | 0.559 |
| C33A C60G A70G | ≤ 0.5 |
| C33A C60U | ≤ 0.5 |
| C33A C61G | 0.775 |
| C33A G38A A40C A43G G51C C61G | ≤ 0.5 |
| C33A G38C A43G U53C | 0.547 |
| C33A G38C G50A | ≤ 0.5 |

| Variant | yeast fitness |
| --- | --- |
| C33A G39A G50C G67C | 0.573 |
| C33A G39A G52C C55G | ≤ 0.5 |
| C33A G39C | 0.677 |
| C33A G39C A42G C55U A57G | 0.585 |
| C33A G39C C49U U54A G63C G67A | ≤ 0.5 |
| C33A G41A | 0.635 |
| C33A G44A | 0.617 |
| C33A G44A A70C | 0.547 |
| C33A G44A G68U | ≤ 0.5 |
| C33A G44A U64G | ≤ 0.5 |
| C33A G48C A69G | 0.684 |
| C33A G48C A70G | ≤ 0.5 |
| C33A G50A A69U A70C | ≤ 0.5 |
| C33A G50C U53C U64C G68U | 0.586 |
| C33A G50U | 0.524 |
| C33A G51A | 0.659 |
| C33A G51C C62G | ≤ 0.5 |
| C33A G52A | ≤ 0.5 |
| C33A G52A A65U | ≤ 0.5 |
| C33A G56C | 0.634 |
| C33A G56C A70C | 0.574 |
| C33A G58C | 0.647 |
| C33A G58C U64G | 0.564 |
| C33A G67A | 0.586 |

| Variant | yeast fitness |
| --- | --- |
| C33A G67C | 0.621 |
| C33A U35A G68C | ≤ 0.5 |
| C33A U35A U64C G68C | ≤ 0.5 |
| C33A U35C C60A | ≤ 0.5 |
| C33A U35G C49U | 0.904 |
| C33A U53A | ≤ 0.5 |
| C33A U53A C60G | 0.681 |
| C33A U54C | 0.561 |
| C33A U54G | 0.518 |
| C33A U64A A70C | ≤ 0.5 |
| C33G A36C | ≤ 0.5 |
| C33G A36C A57U | ≤ 0.5 |
| C33G A36C C46A | ≤ 0.5 |
| C33G A36C C66U | 0.502 |
| C33G A36G G39C G67U | ≤ 0.5 |
| C33G A36G G51C U64A C66U A69C | ≤ 0.5 |
| C33G A36U | 0.589 |
| C33G A36U A57U | 0.581 |
| C33G A36U C49A | ≤ 0.5 |
| C33G A36U G39A A57U | ≤ 0.5 |
| C33G A36U G44A U59C | 0.611 |
| C33G A37C A45C | ≤ 0.5 |
| C33G A37G A40C C49G G67C | ≤ 0.5 |
| C33G A37G A43C U47C G58C | ≤ 0.5 |

| Variant | yeast fitness |
| --- | --- |
| C33G A37U A40C | ≤ 0.5 |
| C33G A40C | 0.697 |
| C33G A40G | 0.615 |
| C33G A40G A43G G44A | ≤ 0.5 |
| C33G A40G G51C C61U A65U | 0.667 |
| C33G A40G G52C | ≤ 0.5 |
| C33G A40G G58A C66G | ≤ 0.5 |
| C33G A40G U59A | ≤ 0.5 |
| C33G A40U G48C C60G | ≤ 0.5 |
| C33G A40U G51C | ≤ 0.5 |
| C33G A42C | 0.675 |
| C33G A42C G67A | ≤ 0.5 |
| C33G A42G C49U G67A | ≤ 0.5 |
| C33G A42G G44A U64C | ≤ 0.5 |
| C33G A42G G52A C62A | ≤ 0.5 |
| C33G A42G G52A C62A A69U A70U | ≤ 0.5 |
| C33G A42U | 0.73 |
| C33G A42U A43U A65C G68C | 0.553 |
| C33G A42U C60G | ≤ 0.5 |
| C33G A43C | 0.666 |
| C33G A43C C62A G67C | 0.743 |
| C33G A43G G58A G67A A69U | 0.573 |
| C33G A45C | 0.684 |
| C33G A45C C66A | 0.514 |

| Variant | yeast fitness |
| --- | --- |
| C33G A45G A70U | ≤ 0.5 |
| C33G A45U C46U | ≤ 0.5 |
| C33G A57C | ≤ 0.5 |
| C33G A57U | ≤ 0.5 |
| C33G A57U C62U | ≤ 0.5 |
| C33G A69C | 0.742 |
| C33G A69C A70U | 0.611 |
| C33G A69U | 0.764 |
| C33G C34A A40C | ≤ 0.5 |
| C33G C34A A43G C55A | 0.635 |
| C33G C34A A43G C61U A65C | ≤ 0.5 |
| C33G C34G A43C G48C C62U | ≤ 0.5 |
| C33G C34G A43G C46G | ≤ 0.5 |
| C33G C34G U35A G44A | ≤ 0.5 |
| C33G C34G U35C C46U | ≤ 0.5 |
| C33G C34U | 0.563 |
| C33G C34U C55U A65U G68C | ≤ 0.5 |
| C33G C34U G38C | ≤ 0.5 |
| C33G C34U G68A | 0.582 |
| C33G C34U U53C C61U | ≤ 0.5 |
| C33G C46A | 0.71 |
| C33G C46U C60U | ≤ 0.5 |
| C33G C49A | 0.628 |
